The test system of one assay is MDA-MB-231. Kind of assay: Cytotoxicity against human MDA-MB-231 cells after 4 days XTT assay. It is filed as functional, cell-based. To be noted: MDA-MB-231, 96 h. In short, it runs like this:
(§1)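 XTT assay with four-day drug treatment. Cells were plated one day before dosing and drug was added on day 2. XTT was read on day 5 after drug addition by absorbance at 595 nm. Absorbance was converted to percent survival against mock-treated cells to give dose-dependent cytotoxicity. Triplicate sets. HeLa, MDA-MB231 and MDA-MB468 were maintained in DMEM with 10% FBS.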
(Tetrazolium dyes change colour on reduction, which living cells bring about.)

For a further assay, the system named is MDA-MB-468. In words: Cytotoxicity against human MDA-MB-468 cells after 4 days by XTT assay. Format: functional, cell-based. To be noted: MDA-MB-468, 96 h. The gist of the method:
as §1

The test system of assay [1] is HeLa. Kind of assay: Cytotoxicity against human HeLa cells after 4 days by XTT assay. It is filed as functional, cell-based. To be noted: 96 h. The gist of the method: as §1
The next assay has as its system K562. Kind of assay: Cytotoxicity against human K562 cells after 4 days by XTT assay. It is filed as functional, cell-based. To be noted: K562, 96 h.
In assay [2] the test system is HeLa. Kind of assay: Anticancer activity against human HeLa cells assessed as reduction of Nek2 level at 25 uM by Western blot assay. Format: functional, cell-based.
In assay [3] the test system is HeLa. In words: Anticancer activity against human HeLa cells assessed as reduction of Nek2 level at 25 uM after 8 to 11 hrs by Western blot assay. It is filed as functional, cell-based. For orientation: Immunoblotting shows a protein as a band on a membrane.
The target in assay [4] is T1, Kinetochore protein NDC80 homolog (Homo sapiens) (UniProt O14777).
T1 sequence (whole entry): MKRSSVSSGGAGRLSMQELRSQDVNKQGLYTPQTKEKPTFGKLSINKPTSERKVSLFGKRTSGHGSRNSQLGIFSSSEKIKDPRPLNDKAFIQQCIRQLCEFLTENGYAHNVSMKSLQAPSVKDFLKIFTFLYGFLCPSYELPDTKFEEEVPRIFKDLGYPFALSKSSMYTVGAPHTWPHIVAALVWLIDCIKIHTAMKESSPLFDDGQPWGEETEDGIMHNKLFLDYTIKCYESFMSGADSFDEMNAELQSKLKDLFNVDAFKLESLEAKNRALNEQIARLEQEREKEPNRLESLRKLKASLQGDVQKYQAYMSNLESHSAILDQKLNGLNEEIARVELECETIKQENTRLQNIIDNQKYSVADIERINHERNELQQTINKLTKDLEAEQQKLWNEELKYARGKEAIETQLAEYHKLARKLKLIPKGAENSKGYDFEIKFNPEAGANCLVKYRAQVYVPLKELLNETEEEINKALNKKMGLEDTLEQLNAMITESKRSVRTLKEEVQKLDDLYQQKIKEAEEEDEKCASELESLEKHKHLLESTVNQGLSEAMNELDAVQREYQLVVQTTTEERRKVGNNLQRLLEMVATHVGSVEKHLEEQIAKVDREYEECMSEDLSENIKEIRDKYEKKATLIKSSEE
Kind of assay: Inhibition of Hec1/Nek2 complex in human Hela cells assessed as mitotic abnormality with multipolar spindle configuration at 25 uM after 24 hrs by immuno-fluorescent staining. Format: cell-based.

The target in assay [5] is T2, Serine/threonine-protein kinase Nek2 (Homo sapiens) (UniProt P51955).
T2 sequence (whole entry): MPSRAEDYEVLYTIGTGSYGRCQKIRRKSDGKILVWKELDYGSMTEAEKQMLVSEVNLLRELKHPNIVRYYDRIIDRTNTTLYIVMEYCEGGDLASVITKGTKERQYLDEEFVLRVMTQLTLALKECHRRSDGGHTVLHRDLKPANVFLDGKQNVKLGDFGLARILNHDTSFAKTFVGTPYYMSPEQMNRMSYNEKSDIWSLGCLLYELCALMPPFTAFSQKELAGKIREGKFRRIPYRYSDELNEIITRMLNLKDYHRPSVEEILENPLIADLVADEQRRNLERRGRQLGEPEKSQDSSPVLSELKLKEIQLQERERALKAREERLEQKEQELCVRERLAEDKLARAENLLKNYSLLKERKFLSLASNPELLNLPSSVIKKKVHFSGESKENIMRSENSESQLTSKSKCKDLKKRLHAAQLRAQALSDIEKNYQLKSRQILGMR
Kind of assay: Binding affinity to NeK2 in human HeLa cell extract by affinity pulldown assay. It is filed as cell-free. In short, it runs like this:
(§2)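 Compounds were conjugated to affi-gel matrix. HeLa cell extract was incubated with control or compound-conjugated matrices and the precipitates were washed thoroughly. Bound proteins were resolved by SDS-PAGE and Western blotted for Hec1 and Nek2. Whole cell extract served as input, in duplicates.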

The test system of assay [6] is HeLa. Kind of assay: Anticancer activity against human HeLa cells assessed as reduction of Nek2 level at 6.25 uM by Western blot assay. Format: functional, cell-based. In short, it runs like this: (§3)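 HeLa cells in DMEM with 10% FBS were treated with compound at 6.25 μM and harvested at various time points. Extracts were run on SDS-PAGE and Western blotted for Nek2 and Hec1, with p84 (nuclear matrix protein) as loading control. Nek2 level was followed over time after treatment.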

The test system of assay [7] is HeLa. In words: Anticancer activity against human HeLa cells assessed as reduction of Nek2 level at 6.25 uM after 8 to 11 hrs by Western blot assay. Details: scale not given: the % may be the effect or the level left. It is filed as functional. In short, it runs like this: as §3
Assay [8] concerns the target T1, Kinetochore protein NDC80 homolog (Homo sapiens). Kind of assay: Inhibition of Hec1/Nek2 complex in human Hela cells assessed as mitotic abnormality with multipolar spindle configuration at 3.75 uM after 24 hrs by immuno-fluorescent staining. It is filed as cell-based. In short, it runs like this:
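HeLa cells were treated with compound at 3.75 μM or buffer mock for 24 h. Cells were immunostained for α-tubulin and γ-tubulin with DAPI for DNA. Mitotic cells were examined for spindle pole number, i.e. multipolar spindles.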

For assay [9], the system named is HeLa. Kind of assay: Anticancer activity against human HeLa cells expressing H2B-GFP assessed as increase in rate of chromosome misalignment at 2.5 uM after 24 hrs. Format: functional, cell-based. The gist of the method: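 HeLa cells expressing the chromosome marker H2B-GFP were treated with compound at 2.5 μM. The incidence of metaphase chromosome alignment was scored. Triplicate sets were measured to give averages and deviations.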

Assay [10] deals with HeLa. In words: Induction of apoptosis in human HeLa cells assessed as morphological changes with membrane bubbling at 2.5 uM. Format: functional, cell-based. The gist of the method: (§4)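 HeLa cells were treated with compound at 2.5 μM, with buffer as mock control. Phase contrast images were taken at various time points to assess dying-cell morphology such as membrane bubbling. Cell cycle profiling was done by FACS at 72 h.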

In assay [11] the test system is HeLa. In words: Cell cycle arrest in human HeLa cells assessed as accumulation at subG1 phase at 2.5 uM after 72 hrs by FACS analysis. It is filed as functional. In short, it runs like this: as §4
For orientation: Flow cytometry measures light scatter and fluorescence of single cells or particles in a stream.

In assay [12] the target is T1, Kinetochore protein NDC80 homolog (Homo sapiens). In words: Inhibition of Hec1/Nek2 complex in human Hela cells assessed as mitotic abnormality with multipolar spindle configuration at 3.75 uM after 24 hrs by immuno-fluorescent staining.
For assay [13] the target is unchanged. Kind of assay: Binding affinity to Hec1 in human HeLa cell extract by affinity pulldown assay. Format: cell-free. In short, it runs like this: as §2

Results on 3 molecules are retold here after ChEMBL document CHEMBL1152785, “Synthesis and biological evaluation of a series of novel inhibitor of Nek2/Hec1 analogues” (J Med Chem, 2009).

The source made the active and inactive calls. No cut-off for these calls is given here.

As to `Cc1ccc(-c2csc(NC(=O)c3ccccc3)n2)c(C)c1`, the IC50 in the assay with MDA-MB-231 was determined as 8.6 µM; in the assay on MDA-MB-468 it was 10.5 µM; in the assay on HeLa [1] it was 8.8 µM; with K562, 11.7 µM. Further, the result (in the assay with HeLa [2]; with HeLa [3]; in assay [4]) was Active.
Regarding `Cc1cc(C)c(-c2csc(NC(=O)N3CCOCC3)n2)c(C)c1`, the IC50 in the assay on MDA-MB-231 stood at 1.6 µM; in the assay on MDA-MB-468, 4.2 µM; in the assay with HeLa [1], 2.5 µM; with K562, 3.8 µM. Further, the result in assay [5] was inactive. Besides, the result (in the assay on HeLa [6]; in [8]; in the assay on HeLa [9]; with HeLa [10]; in [12]) was Active. Also, the Activity in the assay with HeLa [7] came to 50%; in the assay on HeLa [11], 20.1%.
`Cc1cc(C)c(-c2csc(NC(=O)c3ccccc3)n2)c(C)c1`: the half-inhibitory concentration (IC50) in the assay with MDA-MB-231 is 1.7 µM; in the assay with MDA-MB-468, 2.1 µM; in the assay with HeLa [1], 2.4 µM; with K562 it was 2.5 µM. The outcome (in assay [13]; in the assay with HeLa [6]; in [8]; in the assay on HeLa [9]; in the assay on HeLa [10]; in assay [12]) was Active. Moreover, the outcome in [5] was inactive. For the same molecule, the Activity turned out to be 50% in the assay on HeLa [7] and 19.9% in the assay on HeLa [11].

In general, IC50 refers to the concentration needed to halve the response being measured.
